The results in this text go back to ChEMBL document CHEMBL4033795, “Design, Synthesis, and Structure-Activity Relationship Study of 2-Oxo-3,4-dihydropyrimido[4,5- d]pyrimidines as New Colony Stimulating Factor 1 Receptor (CSF1R) Kinase Inhibitors” (J Med Chem, 2018).

The target of test [1] is Fibroblast growth factor receptor 4 (Homo sapiens, UniProt P22455). Briefly: Inhibition of cytoplasmic recombinant human His-tagged FGFR4 ([…] residues) expressed in baculovirus using tyr4 peptide as substrate after 1 hr by FRET-based Z'-Lyte assay.
Sequence of Fibroblast growth factor receptor 4 (P22455 whole entry): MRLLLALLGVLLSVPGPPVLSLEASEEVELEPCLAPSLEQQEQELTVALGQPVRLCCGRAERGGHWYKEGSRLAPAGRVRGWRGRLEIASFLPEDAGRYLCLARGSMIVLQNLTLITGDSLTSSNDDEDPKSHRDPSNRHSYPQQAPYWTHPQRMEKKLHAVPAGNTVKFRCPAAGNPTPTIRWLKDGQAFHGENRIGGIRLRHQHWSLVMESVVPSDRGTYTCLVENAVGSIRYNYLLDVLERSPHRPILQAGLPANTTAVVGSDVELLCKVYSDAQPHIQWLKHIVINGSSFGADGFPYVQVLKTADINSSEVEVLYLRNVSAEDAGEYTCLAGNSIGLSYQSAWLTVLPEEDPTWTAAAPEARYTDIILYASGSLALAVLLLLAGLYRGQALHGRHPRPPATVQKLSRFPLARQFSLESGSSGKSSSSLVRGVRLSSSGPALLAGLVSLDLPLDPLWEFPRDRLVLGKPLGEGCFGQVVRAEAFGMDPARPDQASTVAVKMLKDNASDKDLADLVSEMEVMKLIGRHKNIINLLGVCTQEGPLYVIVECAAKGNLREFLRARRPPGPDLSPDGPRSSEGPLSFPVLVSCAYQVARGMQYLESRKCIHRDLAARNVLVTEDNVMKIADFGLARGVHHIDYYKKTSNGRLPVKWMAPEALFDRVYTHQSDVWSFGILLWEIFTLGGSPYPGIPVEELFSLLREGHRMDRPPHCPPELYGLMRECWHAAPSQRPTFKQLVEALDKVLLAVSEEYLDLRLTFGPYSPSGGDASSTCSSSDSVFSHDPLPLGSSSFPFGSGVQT
A further test has as its system RAW264.7. Briefly: Inhibition of protumorigenic potential of mouse RAW264.7 cells assessed as abrogation of human LNCAP cell growth enhancement of macrophages co-cultured for 48 hrs by CCK8 assay. It counts as functional, cell-based. A digest of the protocol:
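LNCaP cells, (2−4) × 10^5, were seeded in the lower transwell chamber. After 2 h, (1−2) × 10^6 RAW264.7 cells were added in a 0.4 μm insert. Compound at 0.016–2.0 μM was added to the top chamber and cells were cocultured 48 h at 37 °C. LNCaP cells were then imaged and counted by CCK8. Run three times, each in triplicate.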

Test [2] addresses Tyrosine-protein kinase Lyn (Homo sapiens) (UniProt P07948). Briefly: Inhibition of recombinant human LYN-B expressed in bacterial expression system at 100 nM by KINOMEscan assay relative to control.

pIC50: −log10 of the molar value.

Sequence of Tyrosine-protein kinase Lyn (Homo sapiens) (P07948 2-512 limits assumed): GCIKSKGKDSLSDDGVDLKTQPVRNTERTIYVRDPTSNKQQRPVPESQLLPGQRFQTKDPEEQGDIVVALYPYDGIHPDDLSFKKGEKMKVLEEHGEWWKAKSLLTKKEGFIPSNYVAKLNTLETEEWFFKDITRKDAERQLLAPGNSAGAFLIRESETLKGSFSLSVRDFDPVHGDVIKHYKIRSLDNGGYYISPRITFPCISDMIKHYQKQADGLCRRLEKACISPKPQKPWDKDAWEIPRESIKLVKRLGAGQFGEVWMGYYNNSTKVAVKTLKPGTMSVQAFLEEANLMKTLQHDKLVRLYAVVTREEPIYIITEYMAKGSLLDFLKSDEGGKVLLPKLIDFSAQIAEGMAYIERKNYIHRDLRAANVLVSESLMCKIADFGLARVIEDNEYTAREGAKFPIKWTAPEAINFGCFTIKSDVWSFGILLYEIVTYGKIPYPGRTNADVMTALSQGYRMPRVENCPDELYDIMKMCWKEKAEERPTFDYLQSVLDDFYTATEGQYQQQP

Broadly, the pIC50 is the negative decadic logarithm of the IC50, by convention in mol/L. A word on the inhibition: it is the share of the control response that was lost under treatment. Turning to `CCC(=O)N1CC[C@H](N2C(=O)N(c3cc(OC)ccc3Cl)Cc3cnc(Nc4ccc(N5CCN(C6COC6)CC5)c(C)c4)nc32)C1`, the pIC50 in test [1] was 6.78. The inhibition entry with RAW264.7 is “Dose-dependent effect”; in test [2], > 90%.
